Screening results from PubChem BioAssay.
ABHD5-PLIN5 inh: inhibitors of human ABHD5-perilipin-5 interaction; AID 602281; Split G. princeps luciferase complementation, luminescence, 4 h; inhibition, % at 4 µM; 360,000 compounds, 0.78% hits;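 active means inhibition above the mean inhibition across every tested compound plus 3 SD, cut at about 22% in these data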
GRK2 aptamer HTS: inhibitors of human GRK2 displacing RNA aptamer. bead flow cytometry, FAM-aptamer displacement from GRK2. inhibition of aptamer binding, % at 10 µM. 330,000 compounds, 0.59% hits. AID 488847;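 active means inhibition of aptamer binding above 40%, roughly 3 SD of noise, on plates passing a quality check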;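 further: median bead fluorescence of bound FAM aptamer so fluorescent compounds give negative values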
Beta2AR agonist: activates human beta-2 adrenergic receptor causing internalization; 340,000 compounds, 0.43% hits; response, % (concentration not given with the values); Am2.2-beta2AR cells, FAP receptor internalization, flow cytometry; AID 504454;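 active means response above a set limit, near 3 SD of response in nonfluorescent compounds, cut at about 42% in these data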
Target sequence (P07550 whole entry, looked up): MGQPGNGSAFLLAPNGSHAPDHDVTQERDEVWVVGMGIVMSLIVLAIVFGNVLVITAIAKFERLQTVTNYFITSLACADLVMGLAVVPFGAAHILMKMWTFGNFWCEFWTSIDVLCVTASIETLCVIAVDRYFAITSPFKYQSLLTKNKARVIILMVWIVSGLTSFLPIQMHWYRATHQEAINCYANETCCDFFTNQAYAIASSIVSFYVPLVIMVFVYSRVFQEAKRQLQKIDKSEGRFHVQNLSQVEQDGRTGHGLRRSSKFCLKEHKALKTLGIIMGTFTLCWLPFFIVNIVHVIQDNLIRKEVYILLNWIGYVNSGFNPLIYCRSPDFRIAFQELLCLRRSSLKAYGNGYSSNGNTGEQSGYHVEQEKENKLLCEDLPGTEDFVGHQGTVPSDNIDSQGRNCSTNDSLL
SENP1 FRET inh: blocks the human SENP1 SUMO protease catalytic domain. recombinant SENP1 catalytic domain, CyPet-SUMO1-YPet FRET cleavage. Q9P0U3. 360,000 compounds, 0.21% hits. inhibition, % at 10 µM;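 active means inhibition at least 30% at 10 µM, raw YFP signal under a set limit, fluorescence ratio 0.5 to 1.5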
Target sequence (Q9P0U3 419-644 limits assumed): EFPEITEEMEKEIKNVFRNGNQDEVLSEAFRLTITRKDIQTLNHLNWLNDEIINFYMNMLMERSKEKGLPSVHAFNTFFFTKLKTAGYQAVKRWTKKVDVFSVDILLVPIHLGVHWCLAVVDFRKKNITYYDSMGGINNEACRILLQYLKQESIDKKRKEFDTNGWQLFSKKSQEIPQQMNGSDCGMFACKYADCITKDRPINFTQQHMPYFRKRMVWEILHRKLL
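Assay system: hSENP1 catalytic domain, recombinant. Amount: SENP1 enzyme, 20 pM final. Schedule: 50 min reaction, RT, dark. Technique: FRET, CFP and YFP emission. Control set: no-enzyme wells low, DMSO-plus-enzyme wells high control.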
NadD inh: blocks S. aureus nicotinate mononucleotide adenylyltransferase; purified NadD enzyme, colorimetric absorbance read-out; inhibition, % at 20 µM; 360,000 compounds, 0.78% hits; AID 602399; in the data active means inhibition above about 26%
B2AR ag CP1: human beta-2 adrenergic receptor agonism, cherry pick | Am2.2-beta2AR cells, FAP surface receptor, flow cytometry; active compounds read low | shares compounds with Beta2AR agonist | 1,100 compounds, 25% hits | percent response (surface receptor), % at 10 µM;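 active means surface receptor percent response at or below 58%, roughly 3 SD from nonfluorescent compounds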
FAP fluor counter: counter-screen for beta-2AR agonists: fluorescence in Am2.2 cells | 1,100 tested, under 10 active | shares compounds with Beta2AR agonist | calls only at 10 µM | FAP fluorogen flow cytometry, fluorescence counterscreen; active compounds read low;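 active means percent response below a set limit in fluorescence channel 1 and below 50% in channel 8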
Numbers stand for hits; – = inactive; · = no result shown. Compounds with a hit are over-represented: about 2.5% of the library has one in this group of screens.

SMILES | ABHD5-PLIN5 inh | GRK2 aptamer HTS | Beta2AR agonist | SENP1 FRET inh | NadD inh | B2AR ag CP1 | FAP fluor counter
COc1ccc(CCNC(=O)c2ccc(NC(=O)CC3SC(N4CCCCC4)=NC3=O)cc2)cc1 (stereo not drawn) | – | · | – | – | – | · | ·
CCOC(=O)N1CCN(Cc2c(F)cccc2F)CC1 | – | – | 51 | – | – | – | –
Cc1ccccc1-n1nc2c(c1NC(=O)/C=C\c1ccc3c(c1)OCO3)CSC2 | – | – | – | – | – | · | ·
CN(C(=O)c1ccc(NC(=O)Cc2cccc(NC(=O)C3CCN(C(=O)C4CCC4)CC3)c2)cc1)C1CC1 | – | · | – | – | – | – | –
COc1ccc(C2=NN(C(=O)CSc3ncccn3)C(c3ccc(C)cc3)C2)cc1 (stereo not drawn) | – | – | – | – | – | · | ·
Cn1c(=O)n(C)c2cc([N+](=O)[O-])c(N3CCN(S(=O)(=O)c4ccc(C(C)(C)C)cc4)CC3)cc21 | – | – | 48 | – | – | – | –
Cc1cc(C)cc(OCC(=O)OC(C)C(=O)Nc2c(C)n(C)n(-c3ccccc3)c2=O)c1 (stereo not drawn) | – | – | – | – | – | · | ·
CCOC(=O)C1CCN(C(=O)Cn2c(=O)c3cccn3c3cccnc32)CC1 | – | – | – | – | – | · | ·
O=C(COc1cccc(C(F)(F)F)c1)NNC(=O)Cc1ccc(S(=O)(=O)N2CCOCC2)s1 | – | – | – | – | – | · | ·
COc1cccc(CN2CCC(Oc3ccc(C(=O)N4CCCCC4)cc3)CC2)c1 | – | – | – | – | – | – | –
O=C(NC1CC2CCCC(C1)N2C(=O)Nc1cccc(F)c1)C1CC1 (stereo not drawn) | – | – | – | – | – | · | ·
Cc1cc(S(=O)(=O)N2CCCCC2)ccc1OCC(=O)Nc1ccccc1 | – | – | – | – | – | – | –
CCOc1ccccc1NC(=O)c1nnn(CC(=O)Nc2cc(C)cc(C)c2)c1N | – | – | – | – | – | · | ·
CC(O)(Cc1ccccn1)Cc1ccccn1 | – | · | – | – | – | · | ·
COc1ccccc1Nc1nc(NCc2ccco2)c2ccccc2n1 | – | – | – | – | – | – | –
O=C(NC1(O)C(=O)c2ccccc2C1=O)c1ccccc1 | – | – | – | – | – | · | ·
O=S(=O)(Nc1ccc(-c2nnc(SCc3ccc(Cl)cc3)o2)cc1)c1ccccc1 | – | – | 43 | – | – | – | –
O=[N+]([O-])c1ccc(O)c2ncccc12 | – | – | – | – | – | · | ·
Cn1c(=N)n(CC(=O)c2ccc(Br)cc2)c2ccccc21 | – | – | 43 | – | – | 16 | –
Cc1nc(C(F)(F)F)ccc1C(=O)N1CCCC(C(=O)O)CC1 (stereo not drawn) | – | · | · | – | – | · | ·
CNC[C@H](NC[C@@H](NCCCc1ccccc1)c1ccccc1)[C@H](C)O | – | – | 55 | – | – | – | –
CC1CCN(C(=O)CCc2ccc(Oc3cc([N+](=O)[O-])cc([N+](=O)[O-])c3)cc2)CC1 | – | – | – | – | – | · | ·
Oc1cccc(/C=N/N2CCCCC2)c1O | – | – | – | – | – | · | ·
O=c1c2c3c(sc2n(CCN2CCCCC2)c(=O)n1Cc1ccco1)CCCCC3 | – | – | – | – | – | · | ·
CC(Sc1nc(-c2ccccc2)cc(C(F)(F)F)n1)C(=O)N1CCCC1 (stereo not drawn) | – | – | 54 | – | – | 55 | –
SMILES | ABHD5-PLIN5 inh | GRK2 aptamer HTS | Beta2AR agonist | SENP1 FRET inh | NadD inh | B2AR ag CP1 | FAP fluor counter
CC(Sc1nnnn1-c1ccc(O)cc1)C(=O)NNC(=O)c1ccc(F)cc1 (stereo not drawn) | – | – | – | – | – | · | ·
Cc1cc(OCC(=O)N2CCC[C@@H]2C(=O)O)c2c(C)c(C)c(=O)oc2c1 | – | – | – | – | – | · | ·
CC(NC(=O)CCCc1nnc2n(C)c(=O)c3sccc3n12)c1ccccc1 (stereo not drawn) | – | – | – | – | – | · | ·
CCOC(=O)CSc1nnc(CNc2ccc(Cl)cc2)n1-c1ccccc1 | – | – | 107.9 | – | – | – | –
CCc1ccc(OCC(=O)Nc2ccc(-c3nc4ccccc4o3)c(O)c2)cc1 | – | – | 93 | – | – | 1.1 | –
Cc1cc(C(=O)N2CCN(c3ccc([N+](=O)[O-])cc3)CC2)n[nH]1 | – | – | – | – | – | · | ·
C(=NOCc1ccccc1)c1cccnc1 | – | · | – | – | – | · | ·
CC(=O)Nc1cccc(C(=O)NNC(=O)c2ccccc2-n2cccc2)c1 | – | – | – | – | – | · | ·
C#CCn1c(=NC(=O)c2cccs2)sc2cccc(OCC)c21 | – | – | – | – | – | · | ·
S=c1nc2ccccc2c2nc(-c3ccccc3)[nH]n12 | – | – | – | – | – | · | –
COc1ccccc1C(=O)NC(CCSC)C(=O)NCc1ccncc1 (stereo not drawn) | – | – | – | – | – | · | ·
C[C@@H](NCCc1ccc(O)cc1)[C@@H](O)c1ccc(O)cc1 | – | – | – | – | – | – | –
CCOC(=O)COc1cccc2c(=O)n(CC(=O)NCc3ccc(F)cc3)ccc12 | – | – | 51 | – | – | – | –
CCN(Cc1ccccc1)S(=O)(=O)c1cc(C(=O)NC(C)C2CC3CCC2C3)ccc1OC (stereo not drawn) | – | – | 48.9 | – | – | 51.7 | –
Cc1ccc(NC(=S)NNC(C)(C)C)cc1 | – | – | – | – | – | – | –
COCc1cc(C)nc(N/N=C/c2ccc(-c3ccc(Cl)cc3[N+](=O)[O-])o2)c1C#N | – | · | – | – | – | · | ·
O=C1C2CCCCN2C(=O)N1CCCCN1CCN(c2cccc(C(F)(F)F)c2)CC1 (stereo not drawn) | – | · | 59 | – | – | – | –
O=[N+]([O-])c1ccc(Nc2ccccc2)c2nonc12 | – | – | – | – | – | · | ·
Cc1nc2ccc(-c3nc4cc(N)ccc4o3)cc2[nH]1 | – | – | 42.7 | – | – | – | –
COc1ccc(CN2CCC(Oc3ccc(C(=O)N4CCCCC4)cc3)CC2)cc1C | – | – | – | – | – | – | –
CCc1ccc(OCc2nnc(-c3ccccc3Br)o2)cc1 | – | – | – | – | – | – | –
Cn1nc(-c2ccc(C(=O)NCCO)cc2)c2ccccc2c1=O | – | – | – | – | – | – | –
CC(CCc1ccc(O)cc1)NCCC(c1ccccc1)c1ccccc1 (stereo not drawn) | – | – | – | – | – | – | –
CCOc1ccc(NC(=O)Cn2nnc(-c3ccccc3NC(=O)C3CC3)n2)cc1 | – | – | – | – | – | – | –
CC(Sc1nc(-c2ccccc2)cc(C(F)(F)F)n1)C(=O)N1CCC(C(N)=O)CC1 (stereo not drawn) | – | – | – | – | – | – | –
